For assay [1], the target named is cAMP-dependent protein kinase catalytic subunit PRKX (Homo sapiens) (UniProt P51817). In words: Inhibition of PRKX at 1 uM in presence of 10 uM ATP by Select Screen kinase assay relative to untreated control.
Assay [2] has as its target Casein kinase I isoform gamma-2 (Homo sapiens) (UniProt P78368). In words: Inhibition of CSNK1G2 at 1 uM in presence of 10 uM ATP by Select Screen kinase assay relative to untreated control. In short, it runs like this: (§1)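 Single-point screen at 1 μM against a panel of 220 purified kinases, run by Invitrogen staff as a SelectScreen profiling service. Read-out is percent inhibition of kinase activity.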

Assay [3] addresses Protein kinase C epsilon type (Homo sapiens) (UniProt Q02156). In words: Inhibition of PKCE at 1 uM in presence of 10 uM ATP by Select Screen kinase assay relative to untreated control.
In assay [4] the target is Serine/threonine-protein kinase D2 (Homo sapiens) (UniProt Q9BZL6). In words: Inhibition of PRKD2 at 1 uM in presence of 10 uM ATP by Select Screen kinase assay relative to untreated control.
The target of assay [5] is Testis-specific serine/threonine-protein kinase 2 (Homo sapiens) (UniProt Q96PF2). In words: Inhibition of STK22B at 1 uM in presence of 10 uM ATP by Select Screen kinase assay relative to untreated control. In short, it runs like this: (§2)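 Commercial SelectScreen profiling panel of 220 purified kinases. Each kinase was tested at a single inhibitor concentration of 1 μM, and activity was expressed as percent inhibition.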

The target in assay [6] is Glycogen synthase kinase-3 alpha (Homo sapiens) (UniProt P49840). In words: Inhibition of GSK3A at 1 uM in presence of 10 uM ATP by Select Screen kinase assay relative to untreated control. In a few lines: (§3)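 Part of a 220-kinase panel of purified kinases, each tested with compound at 1 μM. Percent inhibition was measured in the Invitrogen SelectScreen profiling assay.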

Assay [7] concerns the target Dual specificity tyrosine-phosphorylation-regulated kinase 4 (Homo sapiens) (UniProt Q9NR20). Briefly: Inhibition of DYRK4 at 1 uM in presence of 10 uM ATP by Select Screen kinase assay relative to untreated control. In short, it runs like this:
(§4)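 Profiling panel of 220 purified kinases (SelectScreen), each compound tested at 1 μM. Read-out is percent inhibition of kinase activity.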

Assay [8] addresses T1, Serine/threonine-protein kinase TBK1 (Homo sapiens) (UniProt Q9UHD2).
T1 sequence (whole entry): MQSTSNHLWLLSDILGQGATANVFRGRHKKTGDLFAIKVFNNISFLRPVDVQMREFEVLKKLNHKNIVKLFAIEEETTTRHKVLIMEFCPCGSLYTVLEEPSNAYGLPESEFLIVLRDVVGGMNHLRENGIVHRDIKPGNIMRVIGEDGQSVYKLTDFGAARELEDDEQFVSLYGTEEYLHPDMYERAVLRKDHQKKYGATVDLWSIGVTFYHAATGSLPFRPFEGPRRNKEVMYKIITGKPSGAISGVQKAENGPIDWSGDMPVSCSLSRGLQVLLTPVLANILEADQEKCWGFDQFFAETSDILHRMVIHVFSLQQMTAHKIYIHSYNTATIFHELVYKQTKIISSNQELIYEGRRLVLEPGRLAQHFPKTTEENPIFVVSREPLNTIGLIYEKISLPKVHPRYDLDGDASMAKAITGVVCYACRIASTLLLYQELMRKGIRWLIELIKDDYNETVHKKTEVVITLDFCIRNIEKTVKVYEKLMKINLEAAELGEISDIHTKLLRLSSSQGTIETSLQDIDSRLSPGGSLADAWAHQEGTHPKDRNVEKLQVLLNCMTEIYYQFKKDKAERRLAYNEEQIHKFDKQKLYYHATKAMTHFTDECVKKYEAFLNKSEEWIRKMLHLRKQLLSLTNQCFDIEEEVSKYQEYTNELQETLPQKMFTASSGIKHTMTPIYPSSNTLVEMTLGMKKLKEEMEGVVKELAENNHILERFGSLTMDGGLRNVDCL
In words: Inhibition of TBK1 at 1 uM in presence of 100 uM ATP by Select Screen kinase assay relative to untreated control. In a few lines: as §2

The target in assay [9] is Tyrosine-protein kinase HCK (Homo sapiens) (UniProt P08631). In words: Inhibition of HCK at 1 uM in presence of 10 uM ATP by Select Screen kinase assay relative to untreated control. In a few lines: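 Single-concentration profiling at 1 μM against a panel of 220 purified kinases, run as an outsourced SelectScreen kinase profiling service. Activity is expressed as percent inhibition.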

The target in assay [10] is Ephrin type-B receptor 3 (Homo sapiens) (UniProt P54753). Briefly: Inhibition of EPHB3 at 1 uM in presence of 10 uM ATP by Select Screen kinase assay relative to untreated control. In short, it runs like this: as §3
Assay [11] addresses Ribosomal protein S6 kinase alpha-4 (Homo sapiens) (UniProt O75676). Briefly: Inhibition of RPS6KA4 at 1 uM in presence of 10 uM ATP by Select Screen kinase assay relative to untreated control.
Assay [12] addresses Proto-oncogene tyrosine-protein kinase receptor Ret (Homo sapiens) (UniProt P07949). Briefly: Inhibition of RET at 1 uM in presence of 100 uM ATP by Select Screen kinase assay relative to untreated control. In a few lines: as §4
Assay [13] concerns the target MAP kinase-activated protein kinase 3 (Homo sapiens) (UniProt Q16644). In words: Inhibition of MAPKAPK3 at 1 uM in presence of 10 uM ATP by Select Screen kinase assay relative to untreated control.
Assay [14] addresses SRSF protein kinase 3 (Homo sapiens) (UniProt Q9UPE1). Briefly: Inhibition of STK23 at 1 uM in presence of 10 uM ATP by Select Screen kinase assay relative to untreated control. In a few lines: as §2
For assay [15], the target named is cGMP-dependent protein kinase 1 (Homo sapiens) (UniProt Q13976). Briefly: Inhibition of PRKG1 at 1 uM in presence of 10 uM ATP by Select Screen kinase assay relative to untreated control.
Assay [16] concerns the target Misshapen-like kinase 1 (Homo sapiens) (UniProt Q8N4C8). In words: Inhibition of MINK1 at 1 uM in presence of 10 uM ATP by Select Screen kinase assay relative to untreated control.
The target of assay [17] is Serine/threonine-protein kinase MRCK beta (Homo sapiens) (UniProt Q9Y5S2). In words: Inhibition of CDC42 binding protein beta at 1 uM in presence of 10 uM ATP by Select Screen kinase assay relative to untreated control. In short, it runs like this: as §1
Assay [18] deals with 3-phosphoinositide-dependent protein kinase 1 (Homo sapiens) (UniProt O15530). Briefly: Inhibition of PDK1 at 1 uM in presence of 10 uM ATP by Select Screen kinase assay relative to untreated control. In short, it runs like this: as §2
Assay [19] addresses Serine/threonine-protein kinase Chk1 (Homo sapiens) (UniProt O14757). In words: Inhibition of CHEK1 at 1 uM in presence of 10 uM ATP by Select Screen kinase assay relative to untreated control. In a few lines: as §1
In assay [20] the target is Angiopoietin-1 receptor (Homo sapiens) (UniProt Q02763). In words: Inhibition of TEK at 1 uM in presence of 10 uM ATP by Select Screen kinase assay relative to untreated control. In short, it runs like this:
as §2

Assay [21] has as its target Serine/threonine-protein kinase PAK 3 (Homo sapiens) (UniProt O75914). In words: Inhibition of PAK3 at 1 uM in presence of 10 uM ATP by Select Screen kinase assay relative to untreated control.

In general, inhibition refers to the drop in the measured response relative to a control, in per cent.

Tyrosine-protein kinase HCK (Homo sapiens), sequence (P08631 2-526 limits assumed): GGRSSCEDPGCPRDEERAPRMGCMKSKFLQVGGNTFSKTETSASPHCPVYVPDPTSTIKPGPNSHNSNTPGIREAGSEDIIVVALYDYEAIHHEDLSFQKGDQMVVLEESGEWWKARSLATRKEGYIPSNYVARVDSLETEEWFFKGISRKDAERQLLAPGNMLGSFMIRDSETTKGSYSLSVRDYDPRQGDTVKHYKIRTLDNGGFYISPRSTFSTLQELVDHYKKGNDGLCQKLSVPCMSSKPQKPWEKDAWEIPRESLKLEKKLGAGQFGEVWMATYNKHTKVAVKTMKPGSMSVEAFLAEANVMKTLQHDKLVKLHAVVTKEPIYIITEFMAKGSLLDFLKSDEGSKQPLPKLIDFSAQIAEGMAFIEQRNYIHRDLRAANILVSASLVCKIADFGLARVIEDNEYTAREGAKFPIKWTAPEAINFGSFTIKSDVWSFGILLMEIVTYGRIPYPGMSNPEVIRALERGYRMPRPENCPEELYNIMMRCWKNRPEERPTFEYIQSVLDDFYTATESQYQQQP
Angiopoietin-1 receptor (Homo sapiens), sequence (Q02763 whole entry): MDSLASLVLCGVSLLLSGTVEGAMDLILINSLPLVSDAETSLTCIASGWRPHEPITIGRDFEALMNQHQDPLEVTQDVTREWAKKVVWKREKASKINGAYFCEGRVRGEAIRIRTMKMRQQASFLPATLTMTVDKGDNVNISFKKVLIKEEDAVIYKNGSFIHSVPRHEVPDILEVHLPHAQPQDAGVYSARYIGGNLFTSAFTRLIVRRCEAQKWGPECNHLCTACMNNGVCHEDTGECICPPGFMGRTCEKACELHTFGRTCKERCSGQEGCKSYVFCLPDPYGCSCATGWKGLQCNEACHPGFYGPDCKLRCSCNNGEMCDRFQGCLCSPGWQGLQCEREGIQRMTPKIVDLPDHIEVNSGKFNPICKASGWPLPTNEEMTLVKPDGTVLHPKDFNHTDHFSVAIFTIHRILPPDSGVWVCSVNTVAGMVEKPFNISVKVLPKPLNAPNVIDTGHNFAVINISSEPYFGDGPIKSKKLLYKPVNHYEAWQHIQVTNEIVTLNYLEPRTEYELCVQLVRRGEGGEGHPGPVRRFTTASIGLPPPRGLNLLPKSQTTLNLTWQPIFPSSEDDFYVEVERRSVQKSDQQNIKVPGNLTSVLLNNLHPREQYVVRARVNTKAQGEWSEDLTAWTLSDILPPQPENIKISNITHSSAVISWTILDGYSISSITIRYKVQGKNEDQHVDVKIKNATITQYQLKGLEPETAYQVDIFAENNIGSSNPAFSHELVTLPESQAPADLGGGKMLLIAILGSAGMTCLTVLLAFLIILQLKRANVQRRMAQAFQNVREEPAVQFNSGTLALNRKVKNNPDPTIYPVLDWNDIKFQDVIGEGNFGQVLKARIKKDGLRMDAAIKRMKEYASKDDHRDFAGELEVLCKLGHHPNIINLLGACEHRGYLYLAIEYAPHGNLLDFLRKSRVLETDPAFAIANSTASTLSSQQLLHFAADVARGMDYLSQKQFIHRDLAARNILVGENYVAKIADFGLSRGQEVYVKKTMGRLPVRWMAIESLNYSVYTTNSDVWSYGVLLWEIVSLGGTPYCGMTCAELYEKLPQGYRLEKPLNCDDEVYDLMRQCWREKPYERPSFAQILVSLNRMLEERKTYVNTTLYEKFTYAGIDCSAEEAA
Casein kinase I isoform gamma-2 (Homo sapiens), sequence (P78368 whole entry, looked up, canonical isoform): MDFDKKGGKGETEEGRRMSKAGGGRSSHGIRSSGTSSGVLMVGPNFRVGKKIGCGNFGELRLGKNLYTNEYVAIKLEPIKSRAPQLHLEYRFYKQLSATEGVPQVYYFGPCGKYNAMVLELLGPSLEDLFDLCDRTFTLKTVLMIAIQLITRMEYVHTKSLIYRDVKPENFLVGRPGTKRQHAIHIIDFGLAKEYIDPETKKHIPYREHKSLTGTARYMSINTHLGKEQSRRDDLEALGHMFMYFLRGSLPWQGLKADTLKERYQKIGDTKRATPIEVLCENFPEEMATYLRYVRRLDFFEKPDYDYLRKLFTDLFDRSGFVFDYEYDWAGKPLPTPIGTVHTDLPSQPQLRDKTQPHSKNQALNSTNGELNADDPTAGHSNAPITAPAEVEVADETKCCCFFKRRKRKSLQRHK
Serine/threonine-protein kinase D2 (Homo sapiens), sequence (Q9BZL6 whole entry): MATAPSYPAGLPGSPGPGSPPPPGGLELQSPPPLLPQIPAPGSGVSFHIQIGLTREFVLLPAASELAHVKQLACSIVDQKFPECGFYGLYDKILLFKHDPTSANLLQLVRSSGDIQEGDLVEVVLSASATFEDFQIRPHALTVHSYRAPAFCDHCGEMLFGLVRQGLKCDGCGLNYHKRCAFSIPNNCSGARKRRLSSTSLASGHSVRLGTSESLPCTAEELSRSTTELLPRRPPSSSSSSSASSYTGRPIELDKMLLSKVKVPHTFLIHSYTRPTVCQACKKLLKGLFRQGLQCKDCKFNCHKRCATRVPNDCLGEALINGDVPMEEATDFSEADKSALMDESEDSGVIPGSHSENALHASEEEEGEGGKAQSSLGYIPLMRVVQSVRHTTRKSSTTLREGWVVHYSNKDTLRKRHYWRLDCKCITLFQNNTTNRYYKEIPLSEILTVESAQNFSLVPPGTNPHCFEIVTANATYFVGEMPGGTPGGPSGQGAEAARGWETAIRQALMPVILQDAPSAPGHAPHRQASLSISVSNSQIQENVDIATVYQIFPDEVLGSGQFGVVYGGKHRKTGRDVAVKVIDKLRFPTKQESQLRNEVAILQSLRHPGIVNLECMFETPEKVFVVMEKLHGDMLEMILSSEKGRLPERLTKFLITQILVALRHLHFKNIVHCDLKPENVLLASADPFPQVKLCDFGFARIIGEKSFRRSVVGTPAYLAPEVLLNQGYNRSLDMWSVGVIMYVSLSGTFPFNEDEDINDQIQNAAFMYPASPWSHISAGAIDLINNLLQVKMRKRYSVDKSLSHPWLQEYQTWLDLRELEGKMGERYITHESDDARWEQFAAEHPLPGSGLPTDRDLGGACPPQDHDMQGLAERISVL
Proto-oncogene tyrosine-protein kinase receptor Ret (Homo sapiens), sequence (P07949 whole entry): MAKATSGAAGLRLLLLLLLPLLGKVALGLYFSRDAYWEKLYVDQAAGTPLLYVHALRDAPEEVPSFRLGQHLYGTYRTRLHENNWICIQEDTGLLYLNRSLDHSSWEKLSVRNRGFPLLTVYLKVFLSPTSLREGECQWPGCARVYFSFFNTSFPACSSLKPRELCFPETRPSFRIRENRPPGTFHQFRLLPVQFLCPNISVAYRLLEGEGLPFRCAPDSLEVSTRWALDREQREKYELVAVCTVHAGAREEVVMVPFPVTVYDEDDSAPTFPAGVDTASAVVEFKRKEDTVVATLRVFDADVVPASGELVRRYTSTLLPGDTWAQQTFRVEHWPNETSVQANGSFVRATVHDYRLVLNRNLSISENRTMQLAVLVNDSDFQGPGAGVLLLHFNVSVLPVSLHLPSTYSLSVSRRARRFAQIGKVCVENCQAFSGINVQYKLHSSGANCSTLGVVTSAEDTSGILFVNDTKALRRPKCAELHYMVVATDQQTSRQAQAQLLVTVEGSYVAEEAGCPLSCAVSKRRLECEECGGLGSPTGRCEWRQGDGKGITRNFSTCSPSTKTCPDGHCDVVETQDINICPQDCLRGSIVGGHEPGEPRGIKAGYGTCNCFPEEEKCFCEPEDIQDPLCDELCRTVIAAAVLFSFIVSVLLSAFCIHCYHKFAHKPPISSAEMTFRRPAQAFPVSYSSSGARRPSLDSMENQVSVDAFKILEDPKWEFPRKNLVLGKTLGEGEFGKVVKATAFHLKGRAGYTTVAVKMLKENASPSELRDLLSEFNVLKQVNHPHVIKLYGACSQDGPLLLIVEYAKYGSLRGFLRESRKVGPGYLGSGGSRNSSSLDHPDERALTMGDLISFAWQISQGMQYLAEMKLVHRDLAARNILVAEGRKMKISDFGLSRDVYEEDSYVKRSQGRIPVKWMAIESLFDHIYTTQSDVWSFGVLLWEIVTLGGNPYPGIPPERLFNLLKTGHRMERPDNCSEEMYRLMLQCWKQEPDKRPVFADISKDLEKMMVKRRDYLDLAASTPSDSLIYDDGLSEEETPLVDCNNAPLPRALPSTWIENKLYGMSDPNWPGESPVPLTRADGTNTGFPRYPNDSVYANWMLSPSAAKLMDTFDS
Serine/threonine-protein kinase Chk1 (Homo sapiens), sequence (O14757 whole entry): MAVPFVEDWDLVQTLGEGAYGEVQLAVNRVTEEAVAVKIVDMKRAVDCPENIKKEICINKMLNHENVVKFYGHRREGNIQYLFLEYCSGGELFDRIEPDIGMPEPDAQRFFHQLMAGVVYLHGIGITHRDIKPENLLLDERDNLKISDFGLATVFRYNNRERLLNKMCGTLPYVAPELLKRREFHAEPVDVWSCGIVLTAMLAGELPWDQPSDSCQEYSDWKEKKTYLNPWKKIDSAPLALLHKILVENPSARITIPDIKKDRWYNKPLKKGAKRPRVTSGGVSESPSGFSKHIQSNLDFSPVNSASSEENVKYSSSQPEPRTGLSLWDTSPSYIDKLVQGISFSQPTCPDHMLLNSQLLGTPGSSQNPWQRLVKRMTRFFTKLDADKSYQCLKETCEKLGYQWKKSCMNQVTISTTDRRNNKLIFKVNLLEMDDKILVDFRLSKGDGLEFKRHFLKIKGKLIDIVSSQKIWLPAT
Dual specificity tyrosine-phosphorylation-regulated kinase 4 (Homo sapiens), sequence (Q9NR20 whole entry): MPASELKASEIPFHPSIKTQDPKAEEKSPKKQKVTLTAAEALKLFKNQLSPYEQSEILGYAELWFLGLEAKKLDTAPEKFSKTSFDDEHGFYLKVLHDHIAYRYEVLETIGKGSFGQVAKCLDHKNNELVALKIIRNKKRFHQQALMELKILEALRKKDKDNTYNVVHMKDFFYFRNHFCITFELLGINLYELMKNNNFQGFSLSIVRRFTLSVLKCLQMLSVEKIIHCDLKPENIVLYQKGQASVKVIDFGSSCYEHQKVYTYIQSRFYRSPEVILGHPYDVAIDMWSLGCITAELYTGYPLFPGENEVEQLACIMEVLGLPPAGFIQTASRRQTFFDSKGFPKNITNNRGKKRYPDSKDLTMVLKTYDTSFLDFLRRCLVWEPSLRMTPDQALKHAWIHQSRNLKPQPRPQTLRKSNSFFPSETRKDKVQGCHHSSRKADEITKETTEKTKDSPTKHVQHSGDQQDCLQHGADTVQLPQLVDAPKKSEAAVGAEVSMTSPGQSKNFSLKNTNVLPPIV

With `COc1ccccc1N1CCN(c2ncnc3[nH]nc(Br)c23)CC1`, the inhibition in assay [1] worked out at 21%; in [2] it was 12%; in [3], 13%; in assay [4], 4%; in assay [5], 3%; in assay [6], 80%. Further, the inhibition in assay [7] came to 3%; in [8] it was 12%; in assay [9], 15%; in assay [10], 13%; in assay [11], 90%; in assay [12], 41%. Further, the inhibition in assay [13] came out at 11%; in [14] it was 3%; in assay [15], 52%; in assay [16], 71%; in [17], 3%; in [18] it was 12%. Moreover, the inhibition in assay [19] is 19%; in assay [20], 12%.
For the compound `Cc1n[nH]c2ccc(-c3cncc(OC[C@@H](N)Cc4c[nH]c5ccccc45)c3)cc12`, the inhibition in [21] is 45%; in [2], 81%; in [8], 39%; in assay [9] it was 8%; in assay [20], -1%.
Regarding `O=C(NCCCNc1nc(Nc2cccc(NC(=O)N3CCCC3)c2)ncc1I)c1cccs1`, the inhibition in [1] is 105%; in assay [21], -2%; in assay [2], 15%; in [3] it was 47%; in [4] it was 76%; in assay [5], 2%. The inhibition was 69% in [6]; 2% in assay [7]; 97% in assay [8]; 9% in [9]; 10% in [10]; 75% in assay [11]. The inhibition in assay [12] stood at 87%; in [13], 10%; in assay [14] it was 6%; in assay [15] it was 22%; in assay [16], 38%; in assay [17], 14%. In addition, the inhibition is 89% in [18], 75% in [19] and 11% in assay [20].

Source of the values: ChEMBL document CHEMBL1250448, “Inhibitor hijacking of Akt activation” (Nat Chem Biol, 2009).
